Experiment [1] relates to Nonstructural protein 5A (Hepatitis C virus), Q5L478 [UNDEFINED MUTATION]. Kind of experiment: Inhibition of HCV GT1a NS5A L31V mutant assessed as suppression of replicon RNA level by real-time PCR analysis. To be noted: Hepatitis C virus subtype 1a.
Experiment [2] concerns the target T1, Nonstructural protein 5A (Hepatitis C virus) (UniProt Q5L478).
T1 sequence (whole entry): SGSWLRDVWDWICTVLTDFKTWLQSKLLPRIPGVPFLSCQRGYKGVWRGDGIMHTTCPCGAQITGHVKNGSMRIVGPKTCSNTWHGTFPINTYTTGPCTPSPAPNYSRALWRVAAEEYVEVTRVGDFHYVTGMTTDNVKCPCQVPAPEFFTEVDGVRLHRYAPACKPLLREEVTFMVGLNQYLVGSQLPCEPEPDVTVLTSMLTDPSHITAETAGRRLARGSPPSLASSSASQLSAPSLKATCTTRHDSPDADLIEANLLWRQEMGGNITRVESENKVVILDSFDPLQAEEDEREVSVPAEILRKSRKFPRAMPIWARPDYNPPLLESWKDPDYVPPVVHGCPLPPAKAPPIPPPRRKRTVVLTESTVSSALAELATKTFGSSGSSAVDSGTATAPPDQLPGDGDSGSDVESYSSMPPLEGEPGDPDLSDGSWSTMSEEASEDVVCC
The experiment can be described thus: Inhibition of HCV GT2a NS5A assessed as suppression of replicon RNA level by real-time PCR analysis. Particulars: Hepatitis C virus subtype 2a.

Experiment [3] concerns the target T1, Nonstructural protein 5A (Hepatitis C virus). The experiment can be described thus: Inhibition of HCV GT1a NS5A assessed as suppression of replicon RNA level by real-time PCR analysis. Particulars: Hepatitis C virus subtype 1a.
For experiment [4] the target is unchanged. Kind of experiment: Inhibition of HCV GT1b NS5A assessed as suppression of replicon RNA level by real-time PCR analysis. Particulars: Hepatitis C virus subtype 1b.
Experiment [5] has the same target. Kind of experiment: Inhibition of HCV GT4a NS5A assessed as suppression of replicon RNA level by real-time PCR analysis. To be noted: Hepatitis C virus subtype 4a.
Experiment [6] shares this target. Kind of experiment: Inhibition of HCV GT2b NS5A assessed as suppression of replicon RNA level by real-time PCR analysis. Particulars: Hepatitis C virus subtype 2b. In outline:
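GT2b replicon, which carries the naturally occurring NS5A 31M resistance-associated variant; potency given as EC90 in nM.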

Experiment [7] relates to T2, Nonstructural protein 5A (Hepatitis C virus), Q5L478 [Y93H].
T2 sequence (whole entry): T1 sequence (whole entry) with Y93H
The experiment can be described thus: Inhibition of HCV GT1a NS5A Y93H mutant assessed as suppression of replicon RNA level by real-time PCR analysis. Particulars: Hepatitis C virus subtype 1a.

Experiment [8] has as its target T1, Nonstructural protein 5A (Hepatitis C virus). Kind of experiment: Inhibition of HCV GT3a NS5A assessed as suppression of replicon RNA level by real-time PCR analysis. To be noted: Hepatitis C virus subtype 3a.

Molecules are shown by their SMILES. Positions count from the first letter of the chain named.

For the compound `COC(=O)N[C@H](C(=O)N1CCC[C@H]1c1ncc(-c2cc(F)c3c(c2)O[C@@H](c2ccccc2)n2c-3c(Cl)c3cc(-c4cnc([C@@H]5CCCN5C(=O)[C@@H](NC(=O)OC)C(C)C)[nH]4)ccc32)[nH]1)C(C)C`, the EC90 turned out to be 0.4 nM in experiment [1]; 0.03 nM in experiment [2]; 0.02 nM in experiment [3]; 0.006 nM in experiment [4]; 0.04 nM in experiment [5]; 42 nM in experiment [6]. Further, the EC90 in experiment [7] came out at 51 nM; in experiment [8], 2 nM.

Regarding `COC(=O)N[C@H](C(=O)N1CCC[C@H]1c1ncc(-c2ccc3c(c2)cc2n3C(c3ccccc3)Oc3cc(-c4cnc([C@@H]5C[C@@H](F)CN5C(=O)[C@@H](NC(=O)OC)C(C)C)[nH]4)cc(F)c3-2)[nH]1)C(C)C` (mixture of isomers), the EC90 in experiment [1] stood at 2 nM; in experiment [2], 0.04 nM; in experiment [3], 0.004 nM; in experiment [4], 0.003 nM; in experiment [5], 0.07 nM; in experiment [6], 16 nM. Also, the figures for the concentration for an effect of 90% (EC90) in experiment [7] and in experiment [8] were 1 nM and 0.1 nM, respectively.

With `COC(=O)N[C@H](C(=O)N1CCC[C@H]1c1ncc(-c2ccc3c(c2)OCn2c-3c(Cc3ccccc3)c3cc(-c4cnc([C@@H]5CCCN5C(=O)[C@@H](NC(=O)OC)C(C)C)[nH]4)ccc32)[nH]1)C(C)C`, the EC90 in experiment [1] stood at 9 nM; in experiment [3], 0.1 nM; in experiment [4], 0.01 nM; in experiment [6] it was 28 nM; in experiment [7], 187 nM.

For `COC(=O)N[C@H](C(=O)N1CCC[C@H]1c1ncc(-c2ccc3c(c2)OCn2c-3c(-c3ccccc3)c3cc(-c4cnc([C@@H]5CCCN5C(=O)[C@@H](NC(=O)OC)C(C)C)[nH]4)ccc32)[nH]1)C(C)C`, the EC90 in experiment [1] stood at 4 nM; in experiment [2] it was 0.01 nM; in experiment [3] it was 0.09 nM; in experiment [4] it was 0.004 nM; in experiment [5], 0.09 nM; in experiment [6] it was 204 nM. For the same compound, the EC90 in experiment [7] was found to be 5000 nM; in experiment [8], 3 nM.

As to `COC(=O)N[C@H](C(=O)N1CCC[C@H]1c1ncc(-c2cc(F)c3c(c2)OC(c2ccccc2)n2c-3cc3cc(-c4cnc([C@@H]5C[C@@H](F)CN5C(=O)[C@@H](NC(=O)OC)C(C)C)[nH]4)ccc32)[nH]1)C(C)C` (mixture of isomers), the EC90 turned out to be 2 nM in experiment [1]; 0.01 nM in experiment [2]; 0.003 nM in experiment [3]; 0.003 nM in experiment [4]; 0.05 nM in experiment [5]; 32 nM in experiment [6]. Moreover, the EC90 in experiment [7] was determined as 4 nM; in experiment [8] it was 0.3 nM.

Turning to `COC(=O)N[C@H](C(=O)N1CCC[C@H]1c1ncc(-c2ccc3c(c2)OCn2c-3cc3cc(-c4cnc([C@@H]5CCCN5C(=O)[C@@H](NC(=O)OC)C(C)C)[nH]4)cc(F)c32)[nH]1)C(C)C`, the EC90 in experiment [1] is 3 nM; in experiment [2] it was 0.1 nM; in experiment [3], 0.1 nM; in experiment [4], 0.01 nM; in experiment [5], 0.2 nM; in experiment [6], above 100 nM. Further, the results for the concentration for an effect of 90% (EC90) in experiment [7] and in experiment [8] were 139 nM and above 10 nM, respectively.

For the compound `COC(=O)N[C@H](C(=O)N1CCC[C@H]1c1ncc(-c2ccc3c(c2)cc2n3C(c3cccc(OC)c3)Oc3cc(-c4cnc([C@@H]5C[C@@H](F)CN5C(=O)[C@@H](NC(=O)OC)C(C)C)[nH]4)cc(F)c3-2)[nH]1)C(C)C` (stereo partly drawn), the EC90 in experiment [1] is 0.3 nM; in experiment [3], 0.002 nM; in experiment [4] it was 0.007 nM; in experiment [6], 19 nM; in experiment [7], 0.6 nM; in experiment [8] it was 0.1 nM.

For the compound `COC(=O)N[C@H](C(=O)N1C[C@H](F)C[C@H]1c1ncc(-c2ccc3c(c2)OC(c2ccccc2)n2c-3c(F)c3cc(-c4cnc([C@@H]5C[C@@H](F)CN5C(=O)[C@@H](NC(=O)OC)C(C)C)[nH]4)ccc32)[nH]1)C(C)C` (mixture of isomers), the concentration for an effect of 90% (EC90) in experiment [1] turned out to be 7 nM; in experiment [2], 0.3 nM; in experiment [3] it was 0.02 nM; in experiment [4], 0.005 nM; in experiment [5] it was 0.3 nM; in experiment [6] it was 58 nM. Besides, the values for the EC90 in experiment [7] and in experiment [8] were 2 nM and 8 nM, respectively.

For the compound `COC(=O)N[C@H](C(=O)N1CCC[C@H]1c1ncc(-c2ccc3c(c2)cc2n3C(c3ccc(OC(F)(F)F)cc3)Oc3cc(-c4cnc([C@@H]5C[C@@H](F)CN5C(=O)[C@@H](NC(=O)OC)C(C)C)[nH]4)cc(F)c3-2)[nH]1)C(C)C` (stereo partly drawn), the EC90 in experiment [3] turned out to be 0.03 nM; in experiment [4], 0.008 nM; in experiment [6], 13 nM; in experiment [7], 0.3 nM.

For the compound `COC(=O)N[C@H](C(=O)N1CCC[C@H]1c1ncc(-c2ccc3c(c2)OC(c2ccccc2)n2c-3c(F)c3cc(-c4cnc([C@@H]5C[C@@H](F)CN5C(=O)[C@@H](NC(=O)OC)C(C)C)[nH]4)ccc32)[nH]1)C(C)C` (mixture of isomers), the EC90 in experiment [1] was 2 nM; in experiment [2] it was 0.03 nM; in experiment [3] it was 0.005 nM; in experiment [4], 0.003 nM; in experiment [5], 0.1 nM; in experiment [7] it was 2 nM. The EC90 in experiment [8] is 2 nM.

For `CCCCOc1cccc(C2Oc3cc(-c4cnc([C@@H]5C[C@@H](F)CN5C(=O)[C@@H](NC(=O)OC)C(C)C)[nH]4)cc(F)c3-c3cc4cc(-c5cnc([C@@H]6C[C@@H](F)CN6C(=O)[C@@H](NC(=O)OC)C(C)C)[nH]5)ccc4n32)c1` (stereo partly drawn), the EC90 in experiment [1] worked out at 4 nM; in experiment [4], 0.008 nM; in experiment [6], 126 nM; in experiment [7], 0.1 nM.

With `COC(=O)N[C@H](C(=O)N1CCC[C@H]1c1ncc(-c2ccc3c(c2)OCn2c-3cc3cc(-c4cnc([C@@H]5CCCN5C(=O)[C@@H](NC(=O)OC)C(C)C)[nH]4)ccc32)[nH]1)C(C)C`, the EC90 came to 7 nM in experiment [1]; 0.02 nM in experiment [2]; 0.02 nM in experiment [3]; 0.02 nM in experiment [4]; 0.2 nM in experiment [5]; 76 nM in experiment [6]. Besides, the EC90 came out at 100 nM in experiment [7] and 1 nM in experiment [8].

In the case of `COC(=O)N[C@H](C(=O)N1CCC[C@H]1c1ncc(-c2ccc3c(c2)cc2n3[C@H](c3ccccc3)Oc3cc(-c4cnc([C@@H]5CCCN5C(=O)[C@@H](NC(=O)OC)C(C)C)[nH]4)c(F)cc3-2)[nH]1)C(C)C`, the EC90 in experiment [1] was 1 nM; in experiment [2], 0.003 nM; in experiment [3], 0.003 nM; in experiment [4] it was 0.003 nM; in experiment [5], 0.02 nM; in experiment [6], above 100 nM. For the same compound, the EC90 amounted to 62 nM in experiment [7] and 1 nM in experiment [8].

For the compound `COC(=O)N[C@H](C(=O)N1C[C@H](F)C[C@H]1c1ncc(-c2cc(F)c3c(c2)OC(c2cccc(OC)c2)n2c-3cc3cc(-c4cnc([C@@H]5C[C@@H](F)CN5C(=O)[C@@H](NC(=O)OC)C(C)C)[nH]4)ccc32)[nH]1)C(C)C` (stereo partly drawn), the EC90 in experiment [1] is 2 nM; in experiment [3], 0.006 nM; in experiment [4] it was 0.007 nM; in experiment [6], 39 nM; in experiment [7], 0.07 nM.

As to `COC(=O)N[C@H](C(=O)N1CCC[C@H]1c1nc(-c2ccc3c(c2)O[C@@H](c2ccccc2)n2c-3cc3cc(-c4c[nH]c([C@@H]5CCCN5C(=O)[C@@H](NC(=O)OC)C(C)C)n4)ccc32)c[nH]1)C(C)C`, the EC90 in experiment [2] was 0.019 nM; in experiment [5] it was 0.016 nM; in experiment [8], 0.12 nM.

Take `COC(=O)N[C@H](C(=O)N1C[C@H](F)C[C@H]1c1ncc(-c2cc(F)c3c(c2)OC(c2cccc(OC(F)(F)F)c2)n2c-3cc3cc(-c4cnc([C@@H]5C[C@@H](F)CN5C(=O)[C@@H](NC(=O)OC)C(C)C)[nH]4)ccc32)[nH]1)C(C)C` (stereo partly drawn): the EC90 is 7 nM in experiment [1]; 0.006 nM in experiment [3]; 0.005 nM in experiment [4]; 52 nM in experiment [6]; 0.2 nM in experiment [7].
